In ChEMBL document CHEMBL1133016, “Opiate aromatic pharmacophore structure-activity relationships in CTAP analogues determined by topographical bias, two-dimensional NMR, and biological activity assays” (J Med Chem, 2000):
Bridge positions count the residues as written; N and C are the ends. Square brackets hold non-standard residues; d marks the D form. Peptide text beside a SMILES is read from it. dTic = O=C(O)[C@H]1Cc2ccccc2CN1; Pen = CC(C)(S)[C@H](N)C(=O)O

How the values were obtained:
Mus musculus = species on record: Mus musculus; test: Evaluated for agonist activity as percent inhibition in electrically evoked twitch height in mouse vas deferens (MVD) at 1 uM concentration of compound; type: functional
How it was run: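 Vasa deferentia from male ICR mice (25-40 g), held in magnesium-free Krebs at 37 °C under 95% O₂/5% CO₂. Hung 15 min without tension, then under 0.5 g resting tension. Stimulated transmurally at 0.1 Hz, 2 ms pulses, supramaximal voltage. Twitch inhibition read 3 min after agonist, expressed relative to the pre-dose twitch height. Mean ± SEM.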

Cavia porcellus [1] = species on record: Cavia porcellus; test: Evaluated for agonist activity as percent inhibition in electrically evoked twitch height in Guinea pig ileum (GPI) at 1 uM concentration of compound; type: functional
How it was run: (§1)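 Longitudinal muscle-myenteric plexus strips from nonterminal ileum of male Hartley guinea pigs (250-500 g). Held in Krebs-bicarbonate at 37 °C under 95% O₂/5% CO₂, 1 g resting tension after 15 min unloaded equilibration. Stimulated transmurally at 0.1 Hz, 0.4 ms pulses, supramaximal voltage. Agonist twitch effect read after 3 min incubation; antagonist added 2 min before agonist. Mean ± SEM.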

Cavia porcellus [2] = species on record: Cavia porcellus; test: Evaluated for antagonist activity as the rightward fold shift of dose response curve of the known agonist PL-017 in Guinea pig ileum (GPI) at 1 uM concentration of compound; type: functional; how it was run: as §1
[3] = target: Delta-type opioid receptor (Rattus norvegicus, UniProt P33533); test: Binding affinity for rat brain Opioid receptor delta 1
How it was run: (§2)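 Whole-brain membranes from adult Sprague-Dawley rats (250-300 g), homogenized at 0 °C in 50 mM Tris-HCl pH 7.4, centrifuged at 48 000g, and preincubated at 25 °C to strip endogenous ligand. Competition run for 3 h at 25 °C in Tris-HCl with BSA, bestatin, bacitracin, captopril and PMSF. Radioligand was [3H][4′-Cl-Phe4]DPDPE 0.75 nM for δ or [3H]DAMGO 1.0 nM for μ, with ≥10 analogue concentrations. Nonspecific binding defined with 10 µM naltrexone; each analogue tested ≥3 times.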

Mu-type opioid receptor = Mu-type opioid receptor (Rattus norvegicus, UniProt P33535); test: Binding affinity for rat brain Opioid receptor mu 1; how it was run: as §2
Cavia porcellus [4] = species on record: Cavia porcellus; test: Evaluated for antagonist activity as the rightward fold shift of dose response curve of the known agonist PL-017 in Guinea pig ileum (GPI). 1-fold indicates no change in the dose response curve; type: functional; how it was run: as §1

Delta-type opioid receptor, sequence (P33533 whole entry): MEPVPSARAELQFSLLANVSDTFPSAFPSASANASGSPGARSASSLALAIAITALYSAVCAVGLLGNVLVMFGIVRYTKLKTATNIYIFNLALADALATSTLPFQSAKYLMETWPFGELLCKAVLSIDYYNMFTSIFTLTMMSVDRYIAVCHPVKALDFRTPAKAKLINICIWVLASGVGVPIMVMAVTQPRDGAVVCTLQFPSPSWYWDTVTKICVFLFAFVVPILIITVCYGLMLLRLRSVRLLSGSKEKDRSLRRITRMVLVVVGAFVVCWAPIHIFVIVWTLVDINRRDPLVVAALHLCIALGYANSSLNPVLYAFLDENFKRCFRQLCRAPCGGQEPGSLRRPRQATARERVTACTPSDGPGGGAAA
Mu-type opioid receptor, sequence (P33535 whole entry): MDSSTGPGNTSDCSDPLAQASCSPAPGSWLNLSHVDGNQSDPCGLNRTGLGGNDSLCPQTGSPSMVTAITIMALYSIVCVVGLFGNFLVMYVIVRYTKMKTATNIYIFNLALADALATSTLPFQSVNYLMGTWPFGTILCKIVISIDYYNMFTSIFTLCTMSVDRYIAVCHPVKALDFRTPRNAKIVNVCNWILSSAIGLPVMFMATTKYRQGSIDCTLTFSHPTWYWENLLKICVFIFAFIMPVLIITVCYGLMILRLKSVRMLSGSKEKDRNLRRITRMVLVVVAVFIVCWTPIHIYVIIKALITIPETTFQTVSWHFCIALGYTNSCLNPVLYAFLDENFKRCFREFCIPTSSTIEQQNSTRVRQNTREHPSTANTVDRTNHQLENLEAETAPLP

SMILES	inhibition at 1 µM (Mus musculus) [%]	inhibition at 1 µM (Cavia porcellus [1]) [%]	PL-017 shift (Cavia porcellus [2])	IC50 [3] [µM]	IC50 (Mu-type opioid receptor) [µM]	PL-017 shift (Cavia porcellus [4])
C[C@@H](O)[C@H](NC(=O)[C@H]1NC(=O)[C@H]([C@@H](C)O)NC(=O)[C@H](CCCNC(=N)N)NC(=O)[C@@H](Cc2c[nH]c3ccccc23)NC(=O)[C@H](Cc2ccc(O)cc2)NC(=O)[C@@H](NC(=O)[C@H](N)Cc2ccccc2)CSSC1(C)C)C(N)=O	17	4	55	–	–	–
C[C@@H](O)[C@H](NC(=O)[C@H]1NC(=O)[C@H]([C@@H](C)O)NC(=O)[C@H](CCCN=C(N)N)NC(=O)[C@@H](Cc2c[nH]c3ccccc23)NC(=O)[C@H](Cc2ccc(O)cc2)NC(=O)[C@@H](NC(=O)[C@H](N)[C@@H](C)c2ccccc2)CSSC1(C)C)C(N)=O [listing 1 of 2 here]	–	–	–	1.32	0.021	–
C[C@@H](O)[C@H](NC(=O)[C@H]1NC(=O)[C@H]([C@@H](C)O)NC(=O)[C@H](CCCN=C(N)N)NC(=O)[C@@H](Cc2c[nH]c3ccccc23)NC(=O)[C@H](Cc2ccc(O)cc2)NC(=O)[C@@H](NC(=O)[C@H](N)[C@@H](C)c2ccccc2)CSSC1(C)C)C(N)=O [listing 2 of 2 here]	8	0	15	–	–	–
C[C@H](c1ccccc1)[C@@H](N)C(=O)N[C@H]1CSSC(C)(C)[C@@H](C(=O)N[C@H](C(N)=O)[C@@H](C)O)NC(=O)[C@H]([C@@H](C)O)NC(=O)[C@H](CCCN=C(N)N)NC(=O)[C@@H](Cc2c[nH]c3ccccc23)NC(=O)[C@H](Cc2ccc(O)cc2)NC1=O [listing 1 of 2 here]	–	–	–	1.19	0.02	–
C[C@H](c1ccccc1)[C@@H](N)C(=O)N[C@H]1CSSC(C)(C)[C@@H](C(=O)N[C@H](C(N)=O)[C@@H](C)O)NC(=O)[C@H]([C@@H](C)O)NC(=O)[C@H](CCCN=C(N)N)NC(=O)[C@@H](Cc2c[nH]c3ccccc23)NC(=O)[C@H](Cc2ccc(O)cc2)NC1=O [listing 2 of 2 here]	34	0	19	–	–	–
C[C@H](c1c[nH]c2ccccc12)[C@H](N)C(=O)N[C@H]1CSSC(C)(C)[C@@H](C(=O)N[C@H](C(N)=O)[C@@H](C)O)NC(=O)[C@H]([C@@H](C)O)NC(=O)[C@H](CCCNC(=N)N)NC(=O)[C@@H](Cc2c[nH]c3ccccc23)NC(=O)[C@H](Cc2ccc(O)cc2)NC1=O	–	–	–	7.46	3.4	–
C[C@H](c1c[nH]c2ccccc12)[C@H](N)C(=O)N[C@H]1CSSC(C)(C)[C@@H](C(=O)N[C@H](C(N)=O)[C@@H](C)O)NC(=O)[C@H]([C@@H](C)O)NC(=O)[C@H](CCCN=C(N)N)NC(=O)[C@@H](Cc2c[nH]c3ccccc23)NC(=O)[C@H](Cc2ccc(O)cc2)NC1=O	0	0	1	–	–	–
C[C@@H](O)[C@H](NC(=O)[C@H]1NC(=O)[C@H]([C@@H](C)O)NC(=O)[C@H](CCCN=C(N)N)NC(=O)[C@@H](Cc2c[nH]c3ccccc23)NC(=O)[C@H](Cc2ccc(O)cc2)NC(=O)[C@@H](NC(=O)[C@H](N)Cc2c[nH]c3ccccc23)CSSC1(C)C)C(N)=O [listing 1 of 2 here]	–	–	–	3.53	0.00139	–
C[C@@H](O)[C@H](NC(=O)[C@H]1NC(=O)[C@H]([C@@H](C)O)NC(=O)[C@H](CCCN=C(N)N)NC(=O)[C@@H](Cc2c[nH]c3ccccc23)NC(=O)[C@H](Cc2ccc(O)cc2)NC(=O)[C@@H](NC(=O)[C@H](N)Cc2c[nH]c3ccccc23)CSSC1(C)C)C(N)=O [listing 2 of 2 here]	13.6	43	1	–	–	–
C[C@@H](O)[C@H](NC(=O)[C@H]1NC(=O)[C@H]([C@@H](C)O)NC(=O)[C@H](CCCNC(=N)N)NC(=O)[C@@H](Cc2c[nH]c3ccccc23)NC(=O)[C@H](Cc2ccc(O)cc2)NC(=O)[C@@H](NC(=O)[C@@H](N)[C@@H](C)c2ccccc2)CSSC1(C)C)C(N)=O	–	–	–	> 15	1.5	–
C[C@@H](O)[C@H](NC(=O)[C@H]1NC(=O)[C@H]([C@@H](C)O)NC(=O)[C@H](CCCN=C(N)N)NC(=O)[C@@H](Cc2c[nH]c3ccccc23)NC(=O)[C@H](Cc2ccc(O)cc2)NC(=O)[C@@H](NC(=O)[C@@H](N)[C@@H](C)c2ccccc2)CSSC1(C)C)C(N)=O	35	0	1	–	–	–
C[C@@H](O)[C@H](NC(=O)[C@H]1NC(=O)[C@H]([C@@H](C)O)NC(=O)[C@H](CCCN=C(N)N)NC(=O)[C@@H](Cc2c[nH]c3ccccc23)NC(=O)[C@H](Cc2ccc(O)cc2)NC(=O)[C@@H](NC(=O)[C@H]2Cc3c([nH]c4ccccc34)CN2)CSSC1(C)C)C(N)=O [listing 1 of 2 here]	–	–	–	0.211	0.173	–
C[C@@H](O)[C@H](NC(=O)[C@H]1NC(=O)[C@H]([C@@H](C)O)NC(=O)[C@H](CCCN=C(N)N)NC(=O)[C@@H](Cc2c[nH]c3ccccc23)NC(=O)[C@H](Cc2ccc(O)cc2)NC(=O)[C@@H](NC(=O)[C@H]2Cc3c([nH]c4ccccc34)CN2)CSSC1(C)C)C(N)=O [listing 2 of 2 here]	–	18	1.2	–	–	–
C[C@H](c1ccccc1)[C@H](N)C(=O)N[C@H]1CSSC(C)(C)[C@@H](C(=O)N[C@H](C(N)=O)[C@@H](C)O)NC(=O)[C@H]([C@@H](C)O)NC(=O)[C@H](CCCN=C(N)N)NC(=O)[C@@H](Cc2c[nH]c3ccccc23)NC(=O)[C@H](Cc2ccc(O)cc2)NC1=O [listing 1 of 2 here]	–	–	–	13.2	5.42	–
C[C@H](c1ccccc1)[C@H](N)C(=O)N[C@H]1CSSC(C)(C)[C@@H](C(=O)N[C@H](C(N)=O)[C@@H](C)O)NC(=O)[C@H]([C@@H](C)O)NC(=O)[C@H](CCCN=C(N)N)NC(=O)[C@@H](Cc2c[nH]c3ccccc23)NC(=O)[C@H](Cc2ccc(O)cc2)NC1=O [listing 2 of 2 here]	0	13	–	–	–	1
C[C@@H](O)[C@H](NC(=O)[C@H]1NC(=O)[C@H]([C@@H](C)O)NC(=O)[C@H](CCCNC(=N)N)NC(=O)[C@@H](Cc2c[nH]c3ccccc23)NC(=O)[C@H](Cc2ccc(O)cc2)NC(=O)[C@@H](NC(=O)[C@H](N)[C@@H](C)c2c[nH]c3ccccc23)CSSC1(C)C)C(N)=O	–	–	–	7.48	0.0121	–
C[C@@H](O)[C@H](NC(=O)[C@H]1NC(=O)[C@H]([C@@H](C)O)NC(=O)[C@H](CCCN=C(N)N)NC(=O)[C@@H](Cc2c[nH]c3ccccc23)NC(=O)[C@H](Cc2ccc(O)cc2)NC(=O)[C@@H](NC(=O)[C@H](N)[C@@H](C)c2c[nH]c3ccccc23)CSSC1(C)C)C(N)=O	0	0	68	–	–	–
C[C@H](c1c[nH]c2ccccc12)[C@@H](N)C(=O)N[C@H]1CSSC(C)(C)[C@@H](C(=O)N[C@H](C(N)=O)[C@@H](C)O)NC(=O)[C@H]([C@@H](C)O)NC(=O)[C@H](CCCNC(=N)N)NC(=O)[C@@H](Cc2c[nH]c3ccccc23)NC(=O)[C@H](Cc2ccc(O)cc2)NC1=O	–	–	–	3.64	0.0187	–
C[C@H](c1c[nH]c2ccccc12)[C@@H](N)C(=O)N[C@H]1CSSC(C)(C)[C@@H](C(=O)N[C@H](C(N)=O)[C@@H](C)O)NC(=O)[C@H]([C@@H](C)O)NC(=O)[C@H](CCCN=C(N)N)NC(=O)[C@@H](Cc2c[nH]c3ccccc23)NC(=O)[C@H](Cc2ccc(O)cc2)NC1=O	3.7	0	39	–	–	–
C[C@@H](O)[C@H](NC(=O)[C@H]1NC(=O)[C@H]([C@@H](C)O)NC(=O)[C@H](CCCNC(=N)N)NC(=O)[C@@H](Cc2c[nH]c3ccccc23)NC(=O)[C@H](Cc2ccc(O)cc2)NC(=O)[C@@H](NC(=O)[C@@H](N)[C@@H](C)c2c[nH]c3ccccc23)CSSC1(C)C)C(N)=O	–	–	–	9.18	1.36	–
C[C@@H](O)[C@H](NC(=O)[C@H]1NC(=O)[C@H]([C@@H](C)O)NC(=O)[C@H](CCCN=C(N)N)NC(=O)[C@@H](Cc2c[nH]c3ccccc23)NC(=O)[C@H](Cc2ccc(O)cc2)NC(=O)[C@@H](NC(=O)[C@@H](N)[C@@H](C)c2c[nH]c3ccccc23)CSSC1(C)C)C(N)=O	0	0	2.6	–	–	–
C[C@@H](O)[C@H](NC(=O)[C@H]1NC(=O)[C@H]([C@@H](C)O)NC(=O)[C@H](CCCN=C(N)N)NC(=O)[C@@H](Cc2c[nH]c3ccccc23)NC(=O)[C@H](Cc2ccc(O)cc2)NC(=O)[C@@H](NC(=O)[C@H]2Cc3ccccc3CN2)CSSC1(C)C)C(N)=O (H-[dTic]CY[dW]RT[Pen]T-NH2; disulfide 2-7)	10	1	60	–	–	–
